# Bioassay records (PubChem BioAssay)
# An excerpt weighted towards active compounds, which were near 3.9% of everything screened.
# APP 5'UTR act: APP 5'UTR luciferase reporter activation; SH-SY5Y APP 5'UTR luciferase reporter, luminescence; zero percent = DMSO vehicle wells; activation, % at 2 µM; 190,000 tested, 1% active;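 active means activation above a set limit, based on mean plus 3 SD of controls, cut at about 140% in these data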
# Pf gamet viab: kills late stage P. falciparum gametocytes. P. falciparum stage V gametocytes, ATP luminescence, 24 h. inhibition, % at 10.9 µM. 150,000 tested, 0.065% active;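 active means inhibition above the mean plus 3 SD of compounds within the control limits, set per campaign, cut at about 38% in these data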;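 further: 0% = DMSO wells and 100% = medium only without gametocytes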
# NF-kB expr up: NF-kB expression increase, human neuronal cells. 190,000 tested, 1.6% active. AID 1239. fold change at 12.5 µM. NF-kB reporter expression; stronger effect = higher value; in the data active means fold change above about 3.3
# STAT1 inh: reduces IFN-gamma driven STAT1 reporter signal | NIH 3T3 STAT1-luciferase reporter, luminescence | inhibition, % at 5.5 µM | 200,000 tested, 0.35% active | AID 920;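 active means inhibition above a set limit, the mean inhibition across all tested compounds plus 3 SD, cut at about 34% in these data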;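 further: 0% = IFN-gamma with DMSO and 100% = IFN-gamma with 300 µM nifuroxazide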
# STAT1 activator: activators of IFN-gamma induced STAT1 signaling; activation (% of control), % at 5.5 µM; AID 932; 200,000 tested, 2.6% active; NIH 3T3 STAT1-luciferase reporter, luminescence; 100% = IFN-gamma alone, no compound;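 active means activation above the screen-wide mean activation plus 3 SD, cut at about 130% in these data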;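 further: raw ratio to IFN-gamma control signal so 100% means no change and 0% no light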
# STAT3 act: activators of IL-6 induced STAT3 signaling. activation (% of control), % at 5.6 µM. 190,000 tested, 0.91% active. U3A cells, IL-6 STAT3-luciferase reporter, luminescence; 100% = signal with IL-6 EC80 alone;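 active means activation above the screen-wide mean of compound activation plus 3 SD, cut at about 130% in these data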;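 further: 0% = background luminescence of wells with medium and substrate only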
#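 Test system: STAT3-luciferase reporter U3A cells; Detection: reporter luminescence signal; Times: 1 h compound pre-exposure, 6 h IL-6 stimulation, 37 °C; Benchmarks: IL-6-only high control; Also added: IL-6 stimulus at 33 ng/mL final.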
# Numbers without * were called inactive; . = not tested or not shown.
SMILES,APP 5'UTR act,Pf gamet viab,NF-kB expr up,STAT1 inh,STAT1 activator,STAT3 act
Cc1sc(NC(=O)C2CCCCC2)c(C#N)c1-c1ccccc1,46,.,1.4,-33,130*,111
Nc1nc(-c2ccc([N+](=O)[O-])cc2)cs1,-22,.,1.4,-6,106,104
O=C(O)CCC(=O)Nc1nnc(C(F)(F)F)s1,-1,18,1.4,2,98,94
c1ccc(-c2nnc(-c3ccccn3)nc2NC2CCCCC2)cc1,-77,.,0.83,-3,103,95
COc1ccccc1OCc1nc2ccccc2[nH]1,83,-7,4*,-34,132*,95
O=C1COc2ccc(C(=O)/C=C/c3ccccc3)cc2N1,6,0,3.3*,2,98,87
Clc1ccc(Cn2ncc3c(NCc4ccco4)ncnc32)c(Cl)c1,-9,-3,0.79,-7,107,96
Cc1ccc(S(=O)(=O)N2CC3CCCC2C3)cc1 (stereo not given),.,-34,.,.,.,.
CCCCOc1ccc(-c2cn3ccccc3n2)cc1[N+](=O)[O-],134,6,4.6*,-35,132*,102
Cc1cc(NC(=O)c2cccc(Cl)c2)n[nH]1,.,10,.,.,.,.
NC(=O)c1ccccc1NC(=O)/C=C/c1cccc(Cl)c1,91,-20,1.6,-35,131*,96
c1ccc(OCc2nc3ccccc3s2)cc1,126,-1,4.3*,-45,141*,109
Cc1ccc(NC(=O)c2oc3ccccc3c2NC(=O)C2CCCO2)cc1C (stereo not given),176*,-12,.,-32,127,99
c1ccc2oc(SCc3cn4ccccc4n3)nc2c1,125,-32,3.4*,-33,131*,93
O=Cc1c(OCc2ccccc2)ccc2ccccc12,50,5,1.9,-39,134*,102
Cc1oc(-c2cccc3ccccc23)nc1CN1CCC[C@H]1CO,21,20,0.98,-6,103,104
Cc1ccc(N2C(=O)C3ON(c4ccccc4)C(CC(C)C)C3C2=O)cc1 (stereo not given),.,3,.,.,.,.
COc1ccc(C(=O)NCCNc2ccccc2[N+](=O)[O-])cc1,163*,-13,1.1,-54,148*,96
Cc1cc(-c2ccc(F)cc2)nc2cc(C(N)=O)nn12,-11,.,0.85,1,99,110
COc1ccc(-c2cc3cc(OC)c(OC)cc3c(C)n2)cc1C,.,0,.,.,.,.
CCC(=O)Nc1cccc(NC(=S)NC(=O)c2cccs2)c1,32,-3,1.8,-36,132*,109
c1ccc(-c2n[nH]c(-c3ccccn3)n2)nc1,46,5,2,-48,144*,103
COc1ccc2nc(NCc3ccccc3)[nH]c2c1,18,12,1.7,-23,121,106
Nc1nc2c(s1)CCc1c-2cnn1-c1ccccc1,138*,.,3.4*,-60,155*,98
CN(C[C@H](Cc1ccccc1)N(C[C@H](c1ccccc1)N(CCc1ccccc1)N=O)N=O)N=O,16,.,0.82,-11,112,.
SMILES,APP 5'UTR act,Pf gamet viab,NF-kB expr up,STAT1 inh,STAT1 activator,STAT3 act
Cc1ccc(/C=C(\C#N)C(=O)NC(C)C)o1,7,7,1,-5,103,96
CC(C)c1ccc(NC(=O)COc2ccccn2)cc1,42,13,1.3,-34,130*,88
O=c1/c(=C/c2ccc(O)cc2)sc2n1CCCN=2,82,.,2,-44,139*,113
COc1cc(OC)cc(C(=O)Nc2nc3ccccc3[nH]2)c1,105,.,1.9,-34,131*,99
COc1ccc(NC(=O)c2cccc(F)c2)cc1Cl,30,.,2.4,-32,130*,97
C=CCOc1ccccc1CNc1ccc2c(c1)OCCO2,113,.,0.76,43*,60,44
CCC(CC)c1nnc(NC(=O)c2cc(C(=O)OC)cc([N+](=O)[O-])c2)s1,2,-2,1.6,7,94,84
O=[N+]([O-])c1sccc1CS(=O)(=O)c1ccccc1,.,6,.,.,.,.
CCN=c1scc(-c2ccccc2)n1/N=C/c1ccccn1,166*,.,3,-76,170*,61
CCCNc1ncnc2c1cnn2-c1ccc(OC)cc1,193*,.,5.9*,-62,156*,77
O=C(Oc1ccc2cc(Br)ccc2c1)N1CCCCCC1,68,.,2.3,-35,131*,104
N#C/C(=C\c1ccc([N+](=O)[O-])o1)c1nc2ccccc2[nH]1,-97,7,1.5,18,84,105
Cn1cccc1/C=C1\SC(=O)N(c2ccc(O)cc2)C1=O,13,16,1.6,-15,114,91
CCC(C(=O)NCCc1ccc(S(N)(=O)=O)cc1)c1ccccc1 (stereo not given),.,10,.,.,.,.
CNc1nc(-c2ccccn2)nnc1-c1ccccc1,-11,9,13*,-2,102,102
Nc1cc(-c2ccc(Br)cc2)[nH]n1,15,9,1,-5,104,111
O=C(CNC(=O)c1cccs1)c1ccc([N+](=O)[O-])cc1,47,-1,0.9,-41,136*,102
COC(=O)c1ccc(Cn2nnc3ccccc32)cc1,.,15,.,.,.,.
Cc1ccc(C(=O)NCC(=O)NCC(=O)OCc2ccc(F)cc2)cc1,32,8,1,-4,102,100
COc1ccc2c(c1)[nH]c(=O)c1sc3ccccc3c12,10,.,1.8,-15,113,174*
CCOC(=O)c1cnn(-c2nc3c(C)cccc3s2)c1C(F)(F)F,8,.,1.1,-2,102,102
CCCCCCCSc1nnc(N)s1,.,-53,.,.,.,.
O=[N+]([O-])c1ccc(O)c(C=Nc2ccc3nc(-c4ccccc4)[nH]c3c2)c1,75,5,1.8,-45,140*,112
Cc1nc(Nc2ccccc2)sc1C(=O)c1ccccc1,.,-6,.,.,.,.
CC(=O)c1ccc(N/C=C\C(=O)c2ccc(C)cc2)cc1,127,15,1,-54,148*,94
N#Cc1nc(-c2ccccc2Cl)oc1N1CCOCC1,13,.,1.3,-10,109,109
Fc1ccc(Nc2nc(-c3ccncc3)cs2)cc1,106,38,1.2,-49,144*,104
CC(=O)c1cccc(NC(=O)C(=O)Nc2cccc3ccccc23)c1,70,.,1.5,-42,137*,101
